From publication PMC7398146 (The Journal of General Physiology, 2020)

Legend:
hKV7.2/3 = hKV7.2/3 (Homo sapiens, UniProt O43525+O43526); experiment: Two-electrode voltage clamp, hKV7.2/3 in Xenopus oocytes; format: cell-based; conditions: for effect on maximal conductance GMAX (in words) / shift of V50 (in words): 10 µM and 100 µM
Summary of the method: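 hKV7.2 and hKV7.3 cRNA (2.5 ng each) were coinjected into Xenopus oocytes, held 2–4 d at 8°C or 16°C, and clamped with two electrodes at rt in HEPES saline, pH 7.4. Holding −80 mV; 2-s steps from −100 to +50 mV in 10-mV increments; tail −30 mV. Boltzmann G(V) fits per oocyte gave ΔV50 and GMAX change. A Hill fit across concentrations gave EC50. Current fold increase was taken per test voltage; mean ± SEM.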

hKV7.1 = hKV7.1 (Homo sapiens, UniProt P51787); conditions: ref Schenzer et al., 2005; cited from earlier work
Chain of hKV7.1 (P51787 whole entry): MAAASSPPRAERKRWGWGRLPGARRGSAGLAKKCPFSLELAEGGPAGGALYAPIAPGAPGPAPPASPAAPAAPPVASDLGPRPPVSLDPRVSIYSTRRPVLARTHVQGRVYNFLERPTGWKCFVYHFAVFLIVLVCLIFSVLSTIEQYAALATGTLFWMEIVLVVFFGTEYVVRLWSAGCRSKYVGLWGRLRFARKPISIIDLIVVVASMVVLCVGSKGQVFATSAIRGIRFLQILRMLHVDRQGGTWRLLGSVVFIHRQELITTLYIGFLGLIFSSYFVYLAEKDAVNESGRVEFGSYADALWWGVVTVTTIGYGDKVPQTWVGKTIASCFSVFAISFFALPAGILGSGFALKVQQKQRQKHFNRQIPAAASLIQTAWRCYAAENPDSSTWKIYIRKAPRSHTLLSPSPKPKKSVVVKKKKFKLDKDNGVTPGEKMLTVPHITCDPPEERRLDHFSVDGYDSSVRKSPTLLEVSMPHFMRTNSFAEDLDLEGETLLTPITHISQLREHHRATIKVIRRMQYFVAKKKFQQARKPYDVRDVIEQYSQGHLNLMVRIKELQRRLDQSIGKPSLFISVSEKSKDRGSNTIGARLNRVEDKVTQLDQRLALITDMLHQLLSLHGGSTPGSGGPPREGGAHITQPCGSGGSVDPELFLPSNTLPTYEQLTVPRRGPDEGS

[1] = biological target: hKV7.2_W236L/hKV7.3_W265L (Homo sapiens, UniProt O43525+O43526, A315T/W236L/W265L); experiment: Two-electrode voltage clamp, tryptophan mutant heteromer; format: cell-based; conditions: 3 µM
Summary of the method: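 Human KV7 cRNA (2.5–50 ng per oocyte; mutants made by site-directed mutagenesis) was injected into Xenopus oocytes, which were kept 2–4 d at 8°C or 16°C. Two-electrode clamp was run at rt in 88 mM NaCl/1 mM KCl/15 mM HEPES saline, pH 7.4. Holding −80 mV; 2-s steps from −100 to +50 mV; tail −30 mV. Tail-current Boltzmann G(V) fits used a shared slope, giving per-oocyte ΔV50 and GMAX change; mean ± SEM.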

[2] = 10 µM, analogues compared with ARA-S

## CCCCC/C=C\C/C=C\C/C=C\C/C=C\CCCC(=O)NCCO [AEA, N-arachidonoylethanolamine]
hKV7.2/3
  effect on maximal conductance GMAX (in words): no effect
  shift of V50 (in words): no effect

## CCOC(=O)Nc1ccc(NCc2ccc(F)cc2)cc1N [retigabine]
hKV7.2/3; 1 µM alone
  current fold increase at −60 mV: three- to fourfold
  increase in GMAX: did not affect
  shift in V50 (ΔV50): −8.1 ± 0.7 mV
hKV7.2/3; from concentration-response curve
  ΔV50:MAX (maximal shift in V50): −35 mV
hKV7.1
  sensitivity of the channel: insensitive
[1]
  sensitivity (shift in V50): insensitive

## CCCCC/C=C\C/C=C\C/C=C\C/C=C\CCCC(=O)N[C@H](CO)C(=O)O (single isomer, unassigned) [D enantiomer of ARA-S, N-arachidonoyl-D-serine]
hKV7.2/3; [2]
  effect on GMAX (in words): comparable
  effect on V50 (in words): comparable

## CCCCC/C=C\C/C=C\C/C=C\C/C=C\CCCC(=O)OC(CO)CO [2-AG, 2-arachidonoylglycerol]
hKV7.2/3
  effect on maximal conductance GMAX (in words): no effect
  shift of V50 (in words): no effect
